In ChEMBL document CHEMBL1139160 (Bioorg Med Chem Lett, 2007):

test system: Rattus norvegicus; assay: Inhibition of DPP4 in Wistar rat plasma at 10 umol/kg, po within 30 mins; type: functional; details: 0.5 h
Method in brief: (§1)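 Male/female not stated; Wistar rats given single oral dose of 10 µmol/kg in 0.5% hydroxypropylmethyl-cellulose. Jugular vein blood (0.1 mL) taken pre-dose and 0.5, 1, 2, 3, 5, 7, 9 h; plasma diluted 10-fold in PBS with 0.003% Brij-35, DPP-IV activity read by Gly-Pro-MCA fluorescence (ex 360/em 465 nm); % change of baseline, means ± SEM, n = 3.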

Structure (SMILES) | inhibition in vivo at 10 µmol/kg [%]
N#Cc1ccc(N2CCN([C@@H]3CN[C@H](C(=O)N4CCSC4)C3)CC2)cc1C#N | 95
O=C([C@@H]1C[C@H](N2CCN(c3ccc([N+](=O)[O-])cn3)CC2)CN1)N1CCSC1 | 95

target: Dipeptidyl peptidase 4 (Rattus norvegicus, UniProt P14740); assay: Inhibition of DPP4 in rat plasma by fluorescence assay; type: cell-free; details: not given
Sequence (P14740 whole entry): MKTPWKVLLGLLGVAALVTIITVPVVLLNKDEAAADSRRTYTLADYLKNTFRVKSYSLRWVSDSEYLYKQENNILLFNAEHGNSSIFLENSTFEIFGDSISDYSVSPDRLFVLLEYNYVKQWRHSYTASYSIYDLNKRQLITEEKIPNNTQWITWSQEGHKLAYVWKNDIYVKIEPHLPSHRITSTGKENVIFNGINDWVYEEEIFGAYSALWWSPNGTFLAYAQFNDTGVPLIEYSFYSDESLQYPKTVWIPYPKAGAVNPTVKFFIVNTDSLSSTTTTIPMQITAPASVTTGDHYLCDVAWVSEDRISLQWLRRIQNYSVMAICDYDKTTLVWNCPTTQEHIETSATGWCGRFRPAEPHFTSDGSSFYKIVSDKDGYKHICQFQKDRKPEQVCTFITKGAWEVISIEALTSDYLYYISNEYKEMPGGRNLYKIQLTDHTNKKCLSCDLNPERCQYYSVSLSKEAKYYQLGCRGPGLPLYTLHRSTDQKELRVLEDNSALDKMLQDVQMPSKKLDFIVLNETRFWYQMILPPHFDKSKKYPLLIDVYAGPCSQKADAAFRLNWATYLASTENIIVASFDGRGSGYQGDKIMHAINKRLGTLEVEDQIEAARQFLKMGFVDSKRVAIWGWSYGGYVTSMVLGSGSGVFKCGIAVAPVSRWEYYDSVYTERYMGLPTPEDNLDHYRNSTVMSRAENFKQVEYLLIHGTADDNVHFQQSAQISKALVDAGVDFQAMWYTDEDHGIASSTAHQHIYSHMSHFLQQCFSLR

Structure (SMILES) | IC50 [nM]
O=C([C@@H]1C[C@H](N2CCN(c3ccc(Br)cc3)CC2)CN1)N1CCSC1 | 9
COc1ccc(N2CCN([C@@H]3CN[C@H](C(=O)N4CCSC4)C3)CC2)cc1 | 16.9
O=C([C@@H]1C[C@H](N2CCN(c3cccc(Cl)c3)CC2)CN1)N1CCSC1 | 7.2
N#Cc1ccc(N2CCN([C@@H]3CN[C@H](C(=O)N4CCSC4)C3)CC2)nc1 | 1.9
N#Cc1ccnc(N2CCN([C@@H]3CN[C@H](C(=O)N4CCSC4)C3)CC2)c1 | 1.4
O=C([C@@H]1C[C@H](N2CCN(c3ccc(Cl)cc3)CC2)CN1)N1CCSC1 | 10.3
N#Cc1ccc(N2CCN([C@@H]3CN[C@H](C(=O)N4CCSC4)C3)CC2)cc1 | 4.7
O=C([C@@H]1C[C@H](N2CCCCC2)CN1)N1CCSC1 | 74.4
O=C([C@@H]1C[C@H](N2CCN(c3ccc(F)cc3)CC2)CN1)N1CCSC1 | 17.5
O=C([C@@H]1C[C@H](N2CCN(c3ccccc3)CC2)CN1)N1CCSC1 | 17.6
O=C([C@@H]1C[C@H](N2CCN(c3ccc(C(F)(F)F)cc3)CC2)CN1)N1CCSC1 | 7.2

test system: Rattus norvegicus; assay: Inhibition of DPP4 in Wistar rat plasma at 10 umol/kg, po; type: functional; details: not given; method in brief: as §1

Structure (SMILES) | inhibition in vivo at 10 µmol/kg [%]
N#Cc1ccc(N[C@@H]2CN[C@H](C(=O)N3CCSC3)C2)nc1 | 70

test system: Rattus norvegicus; assay: Inhibition of DPP4 in Wistar rat plasma at 10 umol/kg, po after 9 hrs; type: functional; details: read-out: Inhibition; method in brief: as §1

Structure (SMILES) | inhibition in vivo at 10 µmol/kg [%]
N#Cc1ccc(N2CCN([C@@H]3CN[C@H](C(=O)N4CCSC4)C3)CC2)cc1C#N | > 60
O=C([C@@H]1C[C@H](N2CCN(c3ccc([N+](=O)[O-])cn3)CC2)CN1)N1CCSC1 | > 60
